Assay results from ChEMBL document CHEMBL1137592, “3-[2-((2S)-2-cyano-pyrrolidin-1-yl)-2-oxo-ethylamino]-3-methyl-butyramide analogues as selective DPP-IV inhibitors for the treatment of type-II diabetes” (Bioorg Med Chem Lett, 2007).
The source made the active and inactive calls. No cut-off for these calls is given here.

How the values were obtained:
[1] = biological target: Dipeptidyl peptidase 8 (Homo sapiens, UniProt Q6V1X1); assay: In vitro inhibition of DPP-8
[2] = biological target: T1, Prolyl endopeptidase FAP (Homo sapiens, UniProt Q12884); assay: In vitro inhibition of FAP, seprase
T1 sequence (Q12884 whole entry): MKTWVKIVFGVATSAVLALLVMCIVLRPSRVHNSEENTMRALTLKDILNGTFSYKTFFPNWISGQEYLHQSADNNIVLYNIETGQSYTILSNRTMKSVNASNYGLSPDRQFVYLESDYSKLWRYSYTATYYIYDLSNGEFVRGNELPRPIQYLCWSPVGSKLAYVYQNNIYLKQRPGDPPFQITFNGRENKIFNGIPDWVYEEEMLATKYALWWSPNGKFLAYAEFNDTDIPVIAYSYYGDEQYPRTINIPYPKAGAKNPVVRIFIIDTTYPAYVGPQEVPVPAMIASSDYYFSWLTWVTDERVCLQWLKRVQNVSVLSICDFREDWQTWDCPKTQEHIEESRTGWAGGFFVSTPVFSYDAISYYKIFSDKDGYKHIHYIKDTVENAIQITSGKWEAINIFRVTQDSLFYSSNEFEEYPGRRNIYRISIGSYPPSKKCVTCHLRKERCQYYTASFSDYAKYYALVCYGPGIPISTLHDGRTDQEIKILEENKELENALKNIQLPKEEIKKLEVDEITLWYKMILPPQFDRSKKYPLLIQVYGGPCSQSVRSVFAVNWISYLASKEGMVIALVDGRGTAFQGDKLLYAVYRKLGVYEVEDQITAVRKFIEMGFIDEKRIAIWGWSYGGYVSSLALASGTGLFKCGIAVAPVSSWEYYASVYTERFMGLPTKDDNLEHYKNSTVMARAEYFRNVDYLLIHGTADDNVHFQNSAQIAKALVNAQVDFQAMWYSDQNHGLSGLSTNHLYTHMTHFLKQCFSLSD
Method in brief: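 FAP cDNA was cloned into the pBacPAC8-CD5 vector, then the enzyme was expressed and purified. Activity was measured with Gly-Pro-pNA as substrate at 6 mM.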

[3] = biological target: Dipeptidyl peptidase 2 (Homo sapiens, UniProt Q9UHL4); assay: In vitro inhibition of DPP-II
[4] = species on record: Rattus norvegicus; details: 10 mg/kg
[5] = biological target: Dipeptidyl peptidase 4 (Rattus norvegicus) (UniProt P14740); assay: Ex vivo inhibition of plasma DPP-4 activity in rats 8 hours after 10 mg/kg oral dose; assay type: functional, organism-based; parameters: dose 10 mg/kg; details: at 10 mg/kg
Method in brief: (§1)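 Adult male Wistar rats got a single oral gavage dose of 10 mg/kg at 0 h. Blood was collected over time and plasma DPP-IV activity was read as the cleavage rate of Gly-Pro-AMC. Means ± SEM, n = 4/group.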

[6] = biological target: Dipeptidyl peptidase 4 (Rattus norvegicus) (UniProt P14740); assay: Ex vivo inhibition of plasma DPP-4 activity in rats 30 minutes after 10 mg/kg oral dose; assay type: functional, organism-based; parameters: dose 10 mg/kg; details: at 10 mg/kg; method in brief: as §1

Sequence of Dipeptidyl peptidase 8 (Q6V1X1 whole entry): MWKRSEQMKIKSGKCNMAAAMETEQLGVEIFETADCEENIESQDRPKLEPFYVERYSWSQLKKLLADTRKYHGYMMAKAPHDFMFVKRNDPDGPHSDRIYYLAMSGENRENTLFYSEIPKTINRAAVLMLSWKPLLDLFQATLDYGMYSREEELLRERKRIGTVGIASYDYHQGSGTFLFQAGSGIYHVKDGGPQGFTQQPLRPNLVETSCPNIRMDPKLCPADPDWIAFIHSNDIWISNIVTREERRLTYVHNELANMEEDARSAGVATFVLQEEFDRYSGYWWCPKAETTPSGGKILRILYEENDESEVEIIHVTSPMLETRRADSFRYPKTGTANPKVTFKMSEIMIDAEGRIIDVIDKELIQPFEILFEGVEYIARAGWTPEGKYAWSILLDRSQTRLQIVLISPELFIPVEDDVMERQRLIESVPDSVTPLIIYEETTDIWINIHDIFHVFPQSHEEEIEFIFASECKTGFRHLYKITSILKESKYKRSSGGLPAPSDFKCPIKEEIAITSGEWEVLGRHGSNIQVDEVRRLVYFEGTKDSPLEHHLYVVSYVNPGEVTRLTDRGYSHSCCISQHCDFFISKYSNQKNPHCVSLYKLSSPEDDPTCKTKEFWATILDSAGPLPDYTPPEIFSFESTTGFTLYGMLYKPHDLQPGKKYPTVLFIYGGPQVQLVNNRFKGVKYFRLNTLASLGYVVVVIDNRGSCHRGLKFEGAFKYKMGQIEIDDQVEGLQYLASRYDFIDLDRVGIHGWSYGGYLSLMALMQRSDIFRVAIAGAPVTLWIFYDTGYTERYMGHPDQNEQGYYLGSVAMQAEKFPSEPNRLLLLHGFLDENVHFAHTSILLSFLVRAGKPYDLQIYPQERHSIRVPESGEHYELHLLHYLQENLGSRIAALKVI
Sequence of Dipeptidyl peptidase 4 (Rattus norvegicus) (P14740 whole entry, looked up): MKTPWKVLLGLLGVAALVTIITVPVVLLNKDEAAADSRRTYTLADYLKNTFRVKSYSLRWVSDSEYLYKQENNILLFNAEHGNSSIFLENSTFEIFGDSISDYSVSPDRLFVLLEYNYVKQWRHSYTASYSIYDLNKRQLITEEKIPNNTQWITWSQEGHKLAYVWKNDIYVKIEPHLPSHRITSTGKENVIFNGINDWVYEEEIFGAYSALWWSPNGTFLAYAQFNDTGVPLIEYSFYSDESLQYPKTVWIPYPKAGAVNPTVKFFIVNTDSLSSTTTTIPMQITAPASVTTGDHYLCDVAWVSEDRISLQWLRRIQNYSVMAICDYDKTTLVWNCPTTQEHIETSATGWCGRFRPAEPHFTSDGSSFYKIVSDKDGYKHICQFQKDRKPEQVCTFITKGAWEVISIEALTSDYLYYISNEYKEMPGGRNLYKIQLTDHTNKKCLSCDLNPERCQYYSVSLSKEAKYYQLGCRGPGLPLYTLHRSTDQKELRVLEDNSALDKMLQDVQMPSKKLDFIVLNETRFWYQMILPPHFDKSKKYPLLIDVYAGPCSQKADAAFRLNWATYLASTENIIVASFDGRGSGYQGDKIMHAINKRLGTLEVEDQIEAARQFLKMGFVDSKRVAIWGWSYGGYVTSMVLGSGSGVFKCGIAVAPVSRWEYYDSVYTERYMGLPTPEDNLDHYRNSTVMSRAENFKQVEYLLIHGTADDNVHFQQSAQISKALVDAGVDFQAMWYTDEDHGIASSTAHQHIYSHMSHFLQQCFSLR

| Structure (SMILES) | IC50 [1] | IC50 [2] | IC50 [3] | inhibition [5] | inhibition [6] | inhibition [4] |
| --- | --- | --- | --- | --- | --- | --- |
| CC(C)(CC(=O)NCCc1ccccc1C(F)(F)F)NCC(=O)N1CCC[C@H]1C#N | > 20 µM | > 20 µM | > 20 µM |  |  |  |
| CC(C)(CC(=O)NCCc1ccc(Cl)c(Cl)c1)NCC(=O)N1CCC[C@H]1C#N | > 20 µM | > 20 µM | > 20 µM |  |  |  |
| N#C[C@@H]1CCCN1C(=O)CNCCC(=O)NCCc1ccccc1 |  | > 20 µM |  |  |  |  |
| CC(C)(CC(=O)NCCc1cccc(C(F)(F)F)c1)NCC(=O)N1CCC[C@H]1C#N | > 20 µM | > 20 µM | > 20 µM |  |  |  |
| COc1ccc(NC(=O)CC(C)(C)NCC(=O)N2CCC[C@H]2C#N)c(OC)c1OC | > 20 µM | > 20 µM | > 20 µM |  |  |  |
| CC(C)(CC(=O)NCc1ccccc1)NCC(=O)N1CCC[C@H]1C#N | > 20 µM | > 20 µM | > 20 µM |  |  |  |
| Cc1ccc(NC(=O)CC(C)(C)NCC(=O)N2CCC[C@H]2C#N)cc1C | > 20 µM | > 20 µM | > 20 µM |  |  |  |
| COc1ccc(CCNC(=O)CC(C)(C)NCC(=O)N2CCC[C@H]2C#N)cc1OC | > 20 µM | > 20 µM | > 20 µM |  |  |  |
| N#C[C@@H]1CCCN1C(=O)CNCCC(=O)NCc1ccccc1 |  | > 20 µM |  |  |  |  |
| CC(C)(CC(=O)NCc1ccccn1)NCC(=O)N1CCC[C@H]1C#N | > 20 µM | > 20 µM | > 20 µM |  |  |  |
| COc1ccc(NC(=O)CC(C)(C)NCC(=O)N2CCC[C@H]2C#N)cc1OC | > 20 µM | > 20 µM | > 20 µM | > 50% | > 80% | Active |
| Cc1ccc(CCNC(=O)CC(C)(C)NCC(=O)N2CCC[C@H]2C#N)cc1 | > 20 µM | > 20 µM | > 20 µM |  |  |  |
| CC(C)(CC(=O)NC(C)(C)Cc1ccccc1)NCC(=O)N1CCC[C@H]1C#N | > 20 µM | > 20 µM | > 20 µM |  |  |  |
| CC(C)(CC(=O)Nc1ccc(-c2ccccc2)cc1)NCC(=O)N1CCC[C@H]1C#N | > 20 µM | > 20 µM | 0.8 µM |  |  |  |
| CC(C)(CC(=O)NCCc1ccccc1)NCC(=O)N1CCC[C@H]1C#N | > 20 µM | > 20 µM | > 20 µM |  |  |  |
| CC(C)(CC(=O)Nc1ccccc1)NCC(=O)N1CCC[C@H]1C#N | > 20 µM | > 20 µM | > 20 µM |  |  |  |
| C[C@@H](CC(=O)NC(C)(C)c1ccccc1)NCC(=O)N1CCC[C@H]1C#N |  |  | > 20 µM |  |  |  |

Now from value to molecule, other results behind:

| IC50 [1] | IC50 [2] | IC50 [3] | inhibition [5] | inhibition [6] | Structure (SMILES) | inhibition [4] |
| --- | --- | --- | --- | --- | --- | --- |
| > 20 µM | > 20 µM | > 20 µM |  |  | CC(C)(CC(=O)NCCc1ccccn1)NCC(=O)N1CCC[C@H]1C#N | Active |
| > 20 µM | > 20 µM | > 20 µM |  |  | CC(C)(CC(=O)Nc1ccc(F)cc1)NCC(=O)N1CCC[C@H]1C#N |  |
| > 20 µM | > 20 µM | > 20 µM |  |  | CC(C)(CC(=O)NC(C)(C)c1ccccc1)NCC(=O)N1CCC[C@H]1C#N |  |
| > 20 µM | > 20 µM | > 20 µM |  |  | CC(C)(CC(=O)Nc1ccc(F)c(F)c1)NCC(=O)N1CCC[C@H]1C#N |  |
| > 20 µM | > 20 µM | > 20 µM |  |  | CC(C)(CC(=O)NCCc1ccc(C(F)(F)F)cc1)NCC(=O)N1CCC[C@H]1C#N |  |
|  | > 20 µM | > 20 µM |  |  | CC(C)(NC(=O)CCNCC(=O)N1CCC[C@H]1C#N)c1ccccc1 |  |
| > 20 µM | > 20 µM | > 20 µM |  |  | COc1ccc(NC(=O)CC(C)(C)NCC(=O)N2CCC[C@H]2C#N)cc1 |  |
|  | > 20 µM | > 20 µM |  |  | C[C@H](CC(=O)NC(C)(C)c1ccccc1)NCC(=O)N1CCC[C@H]1C#N |  |
